Our source for the IC50 and inhibition values is ChEMBL document CHEMBL3580548, “Ervatamines A-I, Anti-inflammatory Monoterpenoid Indole Alkaloids with Diverse Skeletons from Ervatamia hainanensis” (J Nat Prod, 2015).

Structures are written as SMILES. pIC50: −log10 of the molar value. The source made the active and inactive calls. The rule behind the calls is not given here.

Common to all, as to type: functional, cell-based
The subject of one assay is RAW264.7. Briefly: Anti-inflammatory activity in mouse RAW264.7 cells assessed as LPS-stimulated inhibition of nitric oxide production incubated simultaneously with LPS for 24 hrs by Griess reagent based assay. Conditions: for pIC50: RAW264.7, 24 h. A digest of the protocol:
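RAW264.7 cells grown in RPMI 1640 with 10% heat-inactivated FBS, penicillin 100 U/mL and streptomycin 100 μg/mL; 1 × 10^5 cells/well allowed to adhere 2 h at 37 °C, 5% CO2. Cells exposed to 1 μg/mL LPS for 24 h with or without compounds across a concentration range. Indomethacin as positive control. Nitrite in supernatant measured by Griess reagent. Run in triplicate; IC50 reported.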
For orientation: Griess reagent forms a coloured azo dye with nitrite.

The next assay relates to HL-60. Briefly: Cytotoxicity against human HL60 cells by MTT assay. On the technique in general: Tetrazolium dyes change colour on reduction, which living cells bring about.
Assay [1] can be described thus: Cytotoxicity against human 786-O cells by MTT assay. Conditions: 786-0.

Broadly, the pIC50 is the IC50 on a negative log10 scale, so that one unit is a factor of ten. For the compound `CC[C@@]1(O)CC2[C@H]3C(C(=O)OC)=C4Nc5ccccc5C45CCN([C@H]25)[C@H]31` (some centres not stated), the pIC50 in the assay with RAW264.7 was 4.38.

Take `C/C=C1/C[N@+]2(C)CCc3c([nH]c4ccccc34)[C@H](C(=O)[O-])[C@H]1CC2`: the inhibition entry in the assay with RAW264.7 is “inactive”.

Take `CC[C@H]1C[C@@H]2C[C@@]3(C(=O)OC)c4[nH]c5ccccc5c4CCN(C2CO)[C@@H]13` (some centres not stated): the inhibition result in the assay on RAW264.7 was “Active”.

Consider `C[C@H](O)[C@@H]1C[C@H]2C[C@H]3c4[nH]c5ccccc5c4CCN(C2)[C@@H]13`, for which the inhibition entry in the assay with RAW264.7 is “Active”.

In the case of `COC(=O)[C@@]12C[C@H]3C[C@H](C(C)=O)[C@@H]1N(CCc1c2[nH]c2ccccc12)C3`, the inhibition result in the assay with RAW264.7 was “Active”. The pIC50 with HL-60 is 4.31; in assay [1], 4.56.

On to `COC(=O)[C@@]12C[C@@H]3C[C@@H](C(C)O)[C@@H]1N(CC[C@]21Nc2ccccc2C1=O)C3` (some centres not stated), for which the inhibition result in the assay on RAW264.7 was “inactive”.

Turning to `COC(=O)[C@]12C[C@@H]3CN(CCc4c1[nH]c1ccccc41)[C@H]2[C@@H]([C@H](C)O)C3O` (some centres not stated), in the assay on RAW264.7, the inhibition entry is “Active”.

For the compound `COC(=O)[C@@]12C[C@H]3C[C@H]([C@H](C)O)[C@@H]1N(CCc1c2[nH]c2ccccc12)C3CC(C)=O` (some centres not stated), in the assay on RAW264.7, the inhibition entry is “Active”.

As to `COC(=O)[C@@]12C[C@H]3C[C@H]([C@H](C)O)[C@@H]1N(Cc1c2n(C=O)c2ccccc12)C3`, the inhibition entry in the assay on RAW264.7 is “inactive”.

As for `C[N@@+]12CCc3c([nH]c4ccccc34)[C@](CO)(C(=O)[O-])[C@@H](CC1)/C(=C\CO)C2`, the inhibition result in the assay with RAW264.7 was “inactive”.

For the compound `C/C=C1/C[N@+]2(C)CCc3c([nH]c4ccccc34)[C@@H](C(=O)[O-])[C@H]1CC2`, the inhibition entry in the assay on RAW264.7 was “inactive”.

Consider `CC[C@H]1C[C@@H]2C[C@@]3(C(=O)OC)c4[nH]c5ccccc5c4CCN(C2CC(C)=O)[C@@H]13` (some centres not stated), for which the inhibition entry in the assay with RAW264.7 was “Active”.

For the compound `CC[C@H]1C[C@@H]2CN3CCc4c([nH]c5ccccc45)[C@](C(=O)OC)(C2)[C@H]13` [CORONARIDINE], the pIC50 in the assay with RAW264.7 is 4.59.

As for `C/C=C1/C[N@+]2(C)CCc3c([nH]c4ccccc34)C(CO)(C(=O)[O-])[C@H]1CC2` (some centres not stated), in the assay with RAW264.7, the inhibition entry was “inactive”.

Regarding `COc1ccc2c(c1)c(CC(=O)O)c(C)n2C(=O)c1ccc(Cl)cc1` [INDOMETHACIN], the pIC50 with RAW264.7 is 4.37.
